Experimental data as given in ChEMBL document CHEMBL4477180, “Synthesis and Structure-Activity Relationships of N-Dihydrocoptisine-8-ylidene Aromatic Amines and N-Dihydrocoptisine-8-ylidene Aliphatic Amides as Antiulcerative Colitis Agents Targeting XBP1” (J Nat Prod, 2016).
Activity calls are given as the source filed them. No cut-off for these calls is given here.

Key:
[1] = system: Mus musculus; test: Antiulcerative activity in DSS-induced C57BL/6J mouse model of acute ulcerative colitis assessed as colon contracture at 200 mg/kg, po measured over 7 days (reference value: 37 %); assay type: functional
How it was run: (§1)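 Acute DSS colitis in C57bl/6j mice (n = 8/group), oral dosing (200 mg/kg test, SASP 300 mg/kg), 7-day trial with normal and DSS model groups. Colon length was measured at the end of the trial, and contracture was given as percentage shortening versus normal controls.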

[2] = system: Mus musculus; test: Antiulcerative activity in DSS-induced C57BL/6J mouse model of acute ulcerative colitis assessed as improvement in colon lesion at 200 mg/kg, po measured over 7 days by microscopic analysis; assay type: functional, organism-based
How it was run: (§2)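 At the end of the 7-day DSS acute UC trial in C57bl/6j mice (oral 200 mg/kg; SASP 300 mg/kg; normal and model groups), colon tissue was examined microscopically after HE staining at ×200 for histopathological change.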

[3] = system: Mus musculus; test: Antiulcerative activity in DSS-induced C57BL/6J mouse model of acute ulcerative colitis assessed as inhibition of disease activity index at 200 mg/kg, po measured over 7 days relative to control; assay type: functional; details: 168 h
How it was run: (§3)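 Disease activity index (DAI) was scored in DSS-induced acute UC C57bl/6j mice (n = 8/group) given oral compound at 200 mg/kg or SASP at 300 mg/kg over 7 days. Inhibition ratio (IR %) is reported relative to the DSS model group.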

[4] = Cytotoxicity against rat IEC-6 cells assessed as survival at 10 uM by MTT assay; assay type: cell-based; details: read-out: Survival
[5] = system: Mus musculus; test: Antiulcerative activity in DSS-induced C57BL/6J mouse model of acute ulcerative colitis assessed as colon macroscopic damage index at 200 mg/kg, po measured over 7 days (reference value: 4.63 +/- 0.52); assay type: functional
[6] = target: T1, X-box-binding protein 1 (Rattus norvegicus) (UniProt Q9R1S4); test: Activation of XBP1 in rat IEC-6 cells assessed as transcriptional activity at 10 uM measured after 48 hrs by dual luciferase reporter gene assay relative to con 2; assay type: cell-based
T1 sequence (whole entry): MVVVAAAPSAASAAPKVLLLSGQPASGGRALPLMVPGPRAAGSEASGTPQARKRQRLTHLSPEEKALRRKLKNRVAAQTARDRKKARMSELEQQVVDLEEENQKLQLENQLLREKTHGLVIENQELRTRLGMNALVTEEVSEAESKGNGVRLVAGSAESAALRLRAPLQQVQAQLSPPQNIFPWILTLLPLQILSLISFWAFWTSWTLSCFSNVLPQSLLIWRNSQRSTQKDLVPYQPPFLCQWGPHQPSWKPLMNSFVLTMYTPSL
How it was run: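 XBP1 transcriptional activity read by dual luciferase reporter in growth-phase IEC-6 cells (5 × 10⁴ cells/well). Cells had 4 h plasmid transfection at 37 °C, 5% CO₂, then were coincubated 48 h with compound at 10 μM. Con 1 served as background contrast and con 2 as the pGL3-basic vector control.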

[7] = system: Mus musculus; test: Antiulcerative activity in DSS-induced C57BL/6J mouse model of acute ulcerative colitis assessed as body weight loss at 200 mg/kg, po measured over 7 days (reference value: 18%); assay type: functional
[8] = target: T2, X-box-binding protein 1 (Rattus norvegicus, UniProt Q9R1S4); test: Activation of XBP1 in rat IEC-6 cells assessed as transcriptional activity measured after 48 hrs by dual luciferase reporter gene assay; assay type: cell-based
T2 sequence (Q9R1S4 whole entry): T1 sequence (whole entry)
How it was run: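 Dose–effect version of the IEC-6 XBP1 dual luciferase reporter assay. Cells (5 × 10⁴/well) had 4 h plasmid transfection at 37 °C, 5% CO₂, then 48 h coincubation with compound; EC₅₀ was taken from the dose–effect relationship.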

[9] = system: Mus musculus; test: Antiulcerative activity in DSS-induced C57BL/6J mouse model of acute ulcerative colitis assessed as partial disappearance of inflammatory edema at 300 mg/kg, po measured over 7 days by microscopic analysis
[10] = system: Mus musculus; test: Antiulcerative activity in DSS-induced C57BL/6J mouse model of acute ulcerative colitis assessed as body weight loss at 300 mg/kg, po measured over 7 days (reference value: 18%); assay type: functional
[11] = system: Mus musculus; test: Antiulcerative activity in DSS-induced C57BL/6J mouse model of acute ulcerative colitis assessed as colon macroscopic damage index at 300 mg/kg, po measured over 7 days (reference value: 4.63 +/- 0.52); assay type: functional
[12] = system: Mus musculus; test: Antiulcerative activity in DSS-induced C57BL/6J mouse model of acute ulcerative colitis assessed as inhibition of disease activity index at 300 mg/kg, po measured over 7 days relative to control; assay type: functional; details: 168 h; how it was run: as §3
[13] = system: Mus musculus; test: Antiulcerative activity in DSS-induced C57BL/6J mouse model of acute ulcerative colitis assessed as colon contracture at 300 mg/kg, po measured over 7 days (reference value: 37 %); assay type: functional; how it was run: as §1
[14] = system: Mus musculus; test: Antiulcerative activity in DSS-induced C57BL/6J mouse model of acute ulcerative colitis assessed as regular arrangement of IEC cells at 200 mg/kg, po measured over 7 days by microscopic analysis; assay type: functional, organism-based; how it was run: as §2

Compound	viability at 10 µM [4] [%]	fold change (FC) [6]	EC50 ([8]; read-out: EC50) [nM]	also measured
CCCCC(=O)/N=c1\c2c3c(ccc2cc2n1CCc1cc4c(cc1-2)OCO4)OCO3	79 to 103	> 1.07	32.5	Activity [1]: 15%; Activity [2]: Active; inhibition in vivo at 200 mg/kg [3]: 33%; Activity [5]: 2.63; Activity [7]: 10%
[Cl-].c1c2c(cc3c1OCO3)-c1cc3ccc4c(c3c[n+]1CC2)OCO4 [COPTISINE CHLORIDE]	79 to 103	–	–	Ratio [6]: 0.78 to 107; EC50 [8]: Not Active
COc1ccc(/N=c2/c3c4c(ccc3cc3n2CCc2cc5c(cc2-3)OCO5)OCO4)cc1	79 to 103	–	184	Ratio [6]: 0.78 to 107
CC(=O)/N=c1\c2c3c(ccc2cc2n1CCc1cc4c(cc1-2)OCO4)OCO3	79 to 103	> 1.07	283	–
Brc1ccc(/N=c2/c3c4c(ccc3cc3n2CCc2cc5c(cc2-3)OCO5)OCO4)cc1	79 to 103	> 1.07	48.9	–
CCC(=O)/N=c1\c2c3c(ccc2cc2n1CCc1cc4c(cc1-2)OCO4)OCO3	79 to 103	> 1.07	289	–
Clc1ccc(/N=c2/c3c4c(ccc3cc3n2CCc2cc5c(cc2-3)OCO5)OCO4)cc1	79 to 103	> 1.07	174	–
c1ccc(/N=c2/c3c4c(ccc3cc3n2CCc2cc5c(cc2-3)OCO5)OCO4)cc1	79 to 103	> 1.07	113	–
CCCC(=O)/N=c1\c2c3c(ccc2cc2n1CCc1cc4c(cc1-2)OCO4)OCO3	79 to 103	> 1.07	119	–
Fc1ccc(/N=c2/c3c4c(ccc3cc3n2CCc2cc5c(cc2-3)OCO5)OCO4)cc1	79 to 103	> 1.07	346	–
O=C(O)C1=C/C(=N\Nc2ccc(S(=O)(=O)Nc3ccccn3)cc2)C=CC1=O	–	–	–	Activity [9]: Active; Activity [10]: 9%; Activity [11]: 3.17; inhibition in vivo at 300 mg/kg [12]: 18%; Activity [13]: 24%
O=c1c2c3c(ccc2cc2n1CCc1cc4c(cc1-2)OCO4)OCO3	–	> 1.07	79.8	–
CCCCCC(=O)/N=c1\c2c3c(ccc2cc2n1CCc1cc4c(cc1-2)OCO4)OCO3	79 to 103	> 1.07	70.8	–
CCCCCCCC(=O)/N=c1\c2c3c(ccc2cc2n1CCc1cc4c(cc1-2)OCO4)OCO3	79 to 103	–	–	Ratio [6]: 0.78 to 107; EC50 [8]: Not Active
CCCCCCC(=O)/N=c1\c2c3c(ccc2cc2n1CCc1cc4c(cc1-2)OCO4)OCO3	79 to 103	–	–	Ratio [6]: 0.78 to 107; EC50 [8]: Not Active
N=c1c2c3c(ccc2cc2n1CCc1cc4c(cc1-2)OCO4)OCO3	79 to 103	–	–	Ratio [6]: 0.78 to 107; EC50 [8]: Not Active
Cc1ccc(/N=c2/c3c4c(ccc3cc3n2CCc2cc5c(cc2-3)OCO5)OCO4)cc1	79 to 103	> 1.07	13.2	Activity [1]: 9%; inhibition in vivo at 200 mg/kg [3]: 27%; Activity [5]: 2.63; Activity [7]: 11%; Activity [14]: Active
